Compound activity from PubChem.
An excerpt weighted towards active compounds, which were near 2.3% of everything screened.
TRPC4 potent: allosterically enhances the mouse TRPC4 cation channel. Q9QUQ5. HEK293 TRPC4beta/mu-opioid, DAMGO EC20, Fluo-4 Ca2+ flux; active compounds read high. B-score at 10 µM. 310,000 compounds, 0.42% hits;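 active = B-score of calcium response area above 5 SD of library B-scores, with initial fluorescence ratio within 5 SD of library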
TRPC4 block: TRPC4 (mouse) channel inhibition; Q9QUQ5; HEK293 TRPC4beta/mu-opioid, DAMGO-evoked Fluo4 calcium flux; active compounds read low; B-score at 10 µM; 300,000 compounds, 0.39% hits; AID 2247;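 active = B-score over 3 SD under the library average, no early fluorescence shift, positive overall ratio signal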
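Material: HEK293 cells with stable TRPC4beta plus mu-opioid receptor expression; probe or stimulus: DAMGO in two steps, submaximal then maximal; technique: Fluo4 calcium fluorescence by kinetic imaging, 5 s 1 Hz baseline; measure: integrated fluorescence ratio relative to baseline, converted to per-well B score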
TRPC6 activator: activators of mouse TRPC6 channel | 310,000 compounds, 0.13% hits | HEK293-TRPC6 membrane potential dye fluorescence; active compounds read high | Q61143 | B-score at 10 µM;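 active = B-score of the integrated fluorescence ratio above library mean plus 3 SD, and starting fluorescence ratio within library mean plus 5 SD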;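 note: higher score means more depolarization so channel activation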
TRPC4 act: activators of mouse TRPC4 channel | B-score at 10 µM | 310,000 compounds, 0.49% hits | HEK293 TRPC4beta/mu-opioid, Fluo4 calcium fluorescence; active compounds read high;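 active = B-score above 5 SD of library B-scores, and initial fluorescence ratio not above library mean plus 5 SD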;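 note: positive B-score marks a calcium rise read as TRPC4 activation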
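System: HEK293 cells stably co-expressing mouse TRPC4beta and mu-opioid receptor; Schedule: Fluo4 dye loading 45 min at room temperature, 110 s recording; Detection: Fluo4 fluorescence, kinetic; Evaluation: B-scored integrated calcium fluorescence ratio; Controls: buffer (low) and maximal DAMGO (high).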
TRPC6 inhibitor: mouse TRPC6 channel inhibition; Q61143; HEK293-TRPC6, membrane potential dye, ACh-evoked depolarization; active compounds read low; B-score at 10 µM; 310,000 compounds, 1.1% hits; AID 2553;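 active = B-score under library mean minus 3 SD, initial fluorescence not abnormally high, positive integrated signal ratio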;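 note: B-score derived from integrated fluorescence ratio over the kinetic read; more negative B-score means stronger inhibition of depolarization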
TRPC4 sel inh 2: mouse TRPC4 off-target activity of TRPC6 inhibitors, second screen. AID 2776. inhibition, % at 10 µM. HEK293 TRPC4/MOR, membrane potential dye fluorescence; channel activated by saturating DAMGO dose. shares compounds with TRPC6 inhibitor. 920 compounds, 42% hits;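 active = compounds whose fluorescence signal differed from control wells by over 3 SD, either direction, in both duplicate plates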
TRPC4 spec: selectivity of TRPC6 inhibitors: effect on mouse TRPC4 | AID 2777 | 920 compounds, 61% hits | HEK293 TRPC4/mu-opioid, membrane potential fluorescence | shares compounds with TRPC6 inhibitor | activity change, negative = inhibition, % at 10 µM;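 active = rise or fall in signal beyond 3 SD of buffer-only wells in both replicate plates, either sign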;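 note: integrated kinetic ratio of fluorescence range over baseline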
HEK293 MPD ctr 2-1: second check of TRPC6 inhibitor effects in parental HEK293 cells; 920 compounds, 31% hits; shares compounds with TRPC6 inhibitor; parental HEK293 membrane potential dye fluorescence; maximal acetylcholine challenge after compound addition; signal change vs control, % at 10 µM;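 active = membrane potential signal moving either way by over 3 SD of the maximum-effect control, in both duplicate plates, meaning non-specific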
HEK293 MPD ctr-1: parental HEK293 nonspecific activity of TRPC6 inhibitors | 920 compounds, 60% hits | parental HEK293 membrane potential dye fluorescence | shares compounds with TRPC6 inhibitor | membrane potential signal change, % at 10 µM;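 active = membrane potential signal shifting up or down by more than 3 SD of buffer-only wells, on both duplicate plates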
HEK293 MPD ctr-2: counter-screen for TRPC6 modulators: effect in parental HEK293 cells; shares compounds with TRPC6 inhibitor; membrane potential dye fluorescence; membrane potential signal change, % at 10 µM; 2,400 compounds, 51% hits; AID 488924;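 active = membrane potential signal moves up or down beyond 5 SD from buffer-only wells, on both duplicate plates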
HEK293 MPD ctr 2-2: parental HEK293 nonspecific activity of TRPC6 modulators, second screen | shares compounds with TRPC6 inhibitor | membrane potential dye fluorescence; after compound, maximal acetylcholine stimulation | inhibition, % at 10 µM | 2,400 compounds, 14% hits | AID 488926;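 active = membrane potential signal drops by more than 5 SD from the mean control signal, in both duplicate plates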
TRPC4/MOR mod: mouse TRPC4 off-target activity of TRPC6 modulators; HEK293 TRPC4/mu-opioid, membrane potential fluorescence; 2,400 compounds, 69% hits; shares compounds with TRPC6 inhibitor; percent change from control (negative = decrease, positive = increase), % at 10 µM;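 active = membrane potential signal moved up or down beyond 5 SD of buffer control wells, in both duplicate plates, actives on both sides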
TRPC4 ctr inh 2: second selectivity test of TRPC6 modulators against mouse TRPC4; inhibition, % at 10 µM; AID 488928; HEK293 TRPC4/mu-opioid, membrane potential dye fluorescence; stimulated with maximal-effect DAMGO; shares compounds with TRPC6 inhibitor; 2,400 compounds, 55% hits;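 active = drop in membrane potential signal beyond 5 SD of the control wells in both duplicate plates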;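 note: TRPC4 counter screen for TRPC6 hits run under conditions tuned for TRPC6 not TRPC4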
TRPC6 block conf: mouse TRPC6 inhibitor confirmation; shares compounds with TRPC6 inhibitor; HEK293-TRPC6, membrane potential dye, ACh-evoked depolarization; inhibition, % at 10 µM; 3,300 compounds, 43% hits; AID 488960;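 active = fluorescence ratio falls more than 5 SD below the full-stimulation control mean, in both duplicate runs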;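 note: integrated fluorescence ratio of peak minus minimum over baseline after agonist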
TRPC6 act conf: mouse TRPC6 activator confirmation; shares compounds with TRPC6 inhibitor; HEK293-TRPC6 membrane potential dye fluorescence, FDSS; activation, % at 10 µM; 2,800 compounds, 11% hits;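 active = ratio signal rise beyond 5 SD above unstimulated control wells' mean, seen in both duplicate runs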
Numbers stand for hits; . = inactive; / = no result shown.

SMILES	TRPC4 potent	TRPC4 block	TRPC6 activator	TRPC4 act	TRPC6 inhibitor	HEK293 MPD ctr-2	HEK293 MPD ctr 2-2	TRPC4/MOR mod	TRPC4 ctr inh 2	TRPC6 block conf	TRPC6 act conf	others
Cc1nc(N)nc(N)c1CCCc1ccc(Cl)c(Cl)c1	.	.	.	.	-5.74	.	.	.	50.5%	40.5%	.
CCOC(=O)C1CCN(C(=O)c2sc3nc(C)nc(N4CCC(C)CC4)c3c2C)CC1	.	.	14	.	-9	198%	.	30%	.	78%	127%
CC1CCN(S(=O)(=O)N2CCC(C(=O)NCCc3ccccc3)CC2)CC1	.	.	.	.	.	/	/	/	/	/	/
Cc1ccc([N+](=O)[O-])cc1N=Nc1c(-c2ccc([N+](=O)[O-])cc2)[nH]n(C(N)=S)c1=O	.	.	.	.	-6.36	.	.	.	47.5%	48.0%	.
CCc1ccc(N=C2N=C(N)c3ccccc32)cc1	.	.	.	.	-7.8	/	/	/	/	71%	.	TRPC4 sel inh 2=28%;TRPC4 spec=-21%;HEK293 MPD ctr 2-1=.;HEK293 MPD ctr-1=-465%
Cc1ccc(C(C(=O)NCc2ccc(F)cc2)N(Cc2ccco2)C(=O)c2snc(C(N)=O)c2N)o1 (stereo not given)	.	.	.	.	.	/	/	/	/	/	/
CC(C)COc1ccc(C(=O)OC2CC(C)(C)OCC2CN(C)C)cc1 (stereo not given)	.	.	14	.	.	300%	.	46%	42%	.	136%
Cc1cccc(NS(=O)(=O)c2cccc(C(=O)NCC3(N4CCCCC4)CCCCC3)c2)c1	.	.	.	.	-5.04	.	.	.	72.0%	52.0%	/
Cc1ccc(NC(=O)CN2C(=O)C3C4C=CC(C4)C3C2=O)cc1S(=O)(=O)N(C)C (stereo not given)	.	.	.	.	.	/	/	/	/	/	/
O=C1CC(C(=O)N2CCc3ccccc32)CN1c1ccccc1 (stereo not given)	.	.	.	.	.	/	/	/	/	/	/
NC(=O)c1c(NC(=O)C2c3ccccc3Oc3ccccc32)sc2c1CCCCC2	.	.	.	.	-5.1	.	.	.	.	.	.
C#CCn1cc(Cl)cc(C(=O)Nc2ccccc2)c1=O	.	.	.	.	-7.1	/	/	/	/	.	.	TRPC4 sel inh 2=.;TRPC4 spec=.;HEK293 MPD ctr 2-1=.;HEK293 MPD ctr-1=.
Cc1cccc2sc(N(CCCN(C)C)C(=O)c3ccco3)nc12	.	.	.	.	-6.78	/	/	/	/	99.4%	.	TRPC4 sel inh 2=24.0%;TRPC4 spec=-19.4%;HEK293 MPD ctr 2-1=9.0%;HEK293 MPD ctr-1=.
COCc1c(C#N)c(NCCc2ccc(F)cc2)nc(C)c1[N+](=O)[O-]	.	.	.	.	-7.97	/	/	/	/	.	.	TRPC4 sel inh 2=.;TRPC4 spec=.;HEK293 MPD ctr 2-1=.;HEK293 MPD ctr-1=.
CC(=O)N/C(=N\c1nc(C)cc(C)n1)Nc1ccc(Cl)cc1Cl	.	.	.	.	.	/	/	/	/	/	/
Cc1ccc(C(=O)N2CC(=O)NC(=O)C2)cc1	.	.	.	.	.	/	/	/	/	/	/
Cc1cccn2c(=O)c3cc(C(N)=S)c(=N)n(CCCN4CCOCC4)c3nc12	.	.	.	.	.	/	/	/	/	/	/
O=C(CN(C(=O)CNC(=O)c1cccs1)c1cccc(F)c1)NC1CCCC1	.	.	.	.	.	/	/	/	/	/	/
C[N+]1(C)[C@@H]2CC(OC(=O)[C@H](CO)c3ccccc3)C[C@H]1[C@@H]1O[C@@H]12 (stereo not given in full)	.	.	.	.	-8.2	/	/	/	/	93%	.	TRPC4 sel inh 2=.;TRPC4 spec=.;HEK293 MPD ctr 2-1=-9.0%;HEK293 MPD ctr-1=.
COCC(=O)Nc1ccc2c(c1)OCC(=O)N2Cc1ccccc1F	.	.	.	.	.	/	/	/	/	/	/
Cc1ccccc1OCC(=O)NCCS(=O)(=O)N1CCN(c2ccc(F)cc2)CC1	.	.	.	.	-10.4	/	/	/	/	94.7%	/	TRPC4 sel inh 2=.;TRPC4 spec=.;HEK293 MPD ctr 2-1=.;HEK293 MPD ctr-1=.
OC(CC#CCN1CCCC1)(c1ccccc1)c1ccccc1	.	.	.	.	-5.3	114.0%	63.0%	15.0%	.	65.0%	/
CCOc1ccccc1N1CCN(Cc2ccco2)CC1	.	.	.	.	.	/	/	/	/	/	/
N#CCCN(CCN1CCCC1)S(=O)(=O)c1ccc(-c2ccc([N+](=O)[O-])cc2)cc1	.	.	.	.	-7.77	/	/	/	/	88.2%	.	TRPC4 sel inh 2=32.0%;TRPC4 spec=-27.4%;HEK293 MPD ctr 2-1=29.5%;HEK293 MPD ctr-1=-267.5%
Brc1ccc(Oc2ncc(CN3CCN(c4ccccc4)CC3)s2)cc1	.	.	.	.	-5.4	.	.	.	.	.	.
SMILES	TRPC4 potent	TRPC4 block	TRPC6 activator	TRPC4 act	TRPC6 inhibitor	HEK293 MPD ctr-2	HEK293 MPD ctr 2-2	TRPC4/MOR mod	TRPC4 ctr inh 2	TRPC6 block conf	TRPC6 act conf	others
Clc1ccc(C[n+]2cc(-c3ccccc3)n3c2CCCCC3)c(Cl)c1	.	-6	.	53	-5.96	160.0%	.	84.0%	92.0%	54.0%	/
Cc1ccccc1NC(=O)CC(O)(C(F)(F)F)C(F)(F)F	.	.	.	.	.	/	/	/	/	/	/
CC(C)C(NC(=O)C(Cc1ccccc1)NC(=O)OCc1ccccc1)C(=O)O (stereo not given)	.	.	.	.	.	/	/	/	/	/	/
O=C(/C=C/c1cn(-c2ccccc2)nc1-c1cccc(Cl)c1)N1CCN(c2ccccn2)CC1	.	.	.	.	.	/	/	/	/	/	/
Clc1ccc(SCCCCn2cncn2)cc1	.	.	.	.	.	/	/	/	/	/	/
COC(=O)c1ccccc1NC(=O)COC(=O)C1CCCCC1	.	.	.	.	-5	141.5%	.	31.0%	.	41.0%	/
Cc1cc(C(C)(C)C)oc1C(=O)OCC(=O)NC1CCCCC1	.	.	.	.	-5.3	.	.	26%	.	53%	/
